Test results reported in ChEMBL document CHEMBL4513216, “Probing the Open Global Health Chemical Diversity Library for Multistage-Active Starting Points for Next-Generation Antimalarials” (ACS Infect Dis, 2020).

experiment: Toxicity liver stage against HepG2, at 10uM; format: cell-based; design: test concentration 10 uM, cell line HepG2-A16-CD81EGFP; details: human, HepG2-A16-CD81EGFP cells; read-out: INHIBITION
Summary of the method: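 Uninfected HepG2-A16-CD81EGFP cells, 3 × 10^3 per well, 1536-well, plated on prespotted compound at 10 μM final, parasite-free screening media added to match infected plates; puromycin 10 μM positive, DMSO 0.5% negative; run in parallel with 48 h PbLuc assay at 37 °C, 5% CO2; viability by CellTiter-Glo luminescence, normalized to controls.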

Q: Which cytotoxicity at 10 µM does the source give for CCOc1ccccc1OC1CCN(Cc2ccn(C)c(=O)c2)CC1 here?
A: Its cytotoxicity at 10 µM is 3.91%.

Q: With Cc1nccn1C1CCCN(C(=O)c2ccc(N(C)C)nc2)C1 (centres undefined) as the compound, how does the cytotoxicity at 10 µM read?
A: The cytotoxicity at 10 µM was -7.62%.

Q: For CC(C1CC1)N(C)C(=O)c1ccc(-n2ncc(C#N)c2N)cc1 (centres undefined), which cytotoxicity at 10 µM is on record?
A: Its cytotoxicity at 10 µM is 3.51%.

Q: For Cc1n[nH]c2c1C(c1ccc(Br)cc1)SCC(=O)N2 (centres undefined), which cytotoxicity at 10 µM is on record?
A: Its cytotoxicity at 10 µM is 6.5%.

Q: With O=S(=O)(NCC1(O)CCOCC1)c1c(F)cccc1F as the compound, how does the cytotoxicity at 10 µM read?
A: The cytotoxicity at 10 µM was -4.97%.

Q: With Cc1cn[nH]c1C1COCCN1C(=O)c1cc(F)ccc1F (centres undefined) as the compound, how does the cytotoxicity at 10 µM read?
A: The cytotoxicity at 10 µM was -0.658%.

Q: For CCCNC(=O)Nc1ccc2c(c1)N(S(=O)(=O)CC)CC2, which cytotoxicity at 10 µM is on record?
A: Its cytotoxicity at 10 µM is 1.97%.

Q: Which cytotoxicity at 10 µM does the source give for CN(Cc1nc(-c2ccco2)no1)C1CCCN(c2cccnn2)C1 (centres undefined) here?
A: The cytotoxicity at 10 µM was -7.72%.

Q: For O=C(COc1cccc(F)c1)N1C[C@@H](CN2CCCC2)C[C@H](CO)C1, which cytotoxicity at 10 µM is on record?
A: The cytotoxicity at 10 µM was 3.94%.

Q: With CCc1ccccc1CN1CC[C@@]2(O)CCN(S(=O)(=O)N(C)C)C[C@H]2C1 as the compound, how does the cytotoxicity at 10 µM read?
A: The cytotoxicity at 10 µM was -2.19%.

Q: Which cytotoxicity at 10 µM does the source give for Cc1noc(C2CN(S(C)(=O)=O)Cc3ccnn3C2)n1 (centres undefined) here?
A: Its cytotoxicity at 10 µM is 4.92%.

Q: Which cytotoxicity at 10 µM does the source give for CCC[C@@H]1CN(Cc2c[nH]c(CC3CCCC3)n2)C[C@H]1C(=O)O here?
A: The cytotoxicity at 10 µM was 4.86%.

Q: For Cc1nc2ccccc2c(=O)n1CCC(=O)N1CCSCC1, which cytotoxicity at 10 µM is on record?
A: Its cytotoxicity at 10 µM is -6.13%.

Q: With O=S1(=O)CCC(c2nnc(-c3cnc4onc(C5CCCC5)c4c3)o2)C1 (centres undefined) as the compound, how does the cytotoxicity at 10 µM read?
A: The cytotoxicity at 10 µM was 1.84%.

Q: For CCn1nnnc1-c1cccc(NC(=O)COC2CCCC2)c1, which cytotoxicity at 10 µM is on record?
A: The cytotoxicity at 10 µM was -0.47%.

Q: For Cn1cnc2cc(NC(=O)c3n[nH]c4c3CCC4)ccc21, which cytotoxicity at 10 µM is on record?
A: The cytotoxicity at 10 µM was -0.806%.

Q: With Cc1nc2[nH]cc(C(=O)N3CCCCC3c3ccc(F)cc3)c(=O)n2n1 (centres undefined) as the compound, how does the cytotoxicity at 10 µM read?
A: The cytotoxicity at 10 µM was 3.63%.

Q: For Cc1ccc(S(=O)(=O)n2ccc(C(=O)NCC(F)(F)F)c2)cc1, which cytotoxicity at 10 µM is on record?
A: The cytotoxicity at 10 µM was -4.78%.

Q: For CN1Cc2ccccc2CC1C(=O)N1CCN(CCS(C)(=O)=O)CC1 (centres undefined), which cytotoxicity at 10 µM is on record?
A: Its cytotoxicity at 10 µM is 15.1%.

Q: With Cc1cc(C2CCCN2CCC(=O)N2CCc3sccc3C2)no1 (centres undefined) as the compound, how does the cytotoxicity at 10 µM read?
A: Its cytotoxicity at 10 µM is -16.1%.

Q: Which cytotoxicity at 10 µM does the source give for CCc1ccc2nc(C)cc(C(=O)N[C@@H]3CNC[C@H]3O)c2c1 here?
A: Its cytotoxicity at 10 µM is -11%.

Q: Which cytotoxicity at 10 µM does the source give for CO[C@H]1C[C@@H](O)C12CCN(C(=O)CCSCc1ccc(F)cc1)CC2 here?
A: The cytotoxicity at 10 µM was -5.22%.

Q: With CCn1nc(C)c2nn(CC(=O)NC3CCSCC3)cc21 as the compound, how does the cytotoxicity at 10 µM read?
A: Its cytotoxicity at 10 µM is -3.57%.

Q: For CC(c1nc(C2CC2)no1)N1CCN(Cc2cccnc2)CC1 (centres undefined), which cytotoxicity at 10 µM is on record?
A: The cytotoxicity at 10 µM was -6.18%.

Q: With CCSc1ccc(C(=O)N2CCCCC2C(=O)NC(C)(C)C)cn1 (centres undefined) as the compound, how does the cytotoxicity at 10 µM read?
A: Its cytotoxicity at 10 µM is -7.69%.

Q: Which cytotoxicity at 10 µM does the source give for N#Cc1ccc(C(=O)N2C[C@@H](CN3CCCC3)C[C@H](CO)C2)cc1 here?
A: Its cytotoxicity at 10 µM is -2.86%.

Q: Which cytotoxicity at 10 µM does the source give for Cc1nc(C2CCCN(C(=O)c3c[nH]c(C(C)C)n3)C2)no1 (centres undefined) here?
A: Its cytotoxicity at 10 µM is -7.52%.

Q: For Cc1nn(C)c(N2CCOCC2)c1CNCc1nccs1, which cytotoxicity at 10 µM is on record?
A: The cytotoxicity at 10 µM was -6.33%.

Q: Which cytotoxicity at 10 µM does the source give for Cc1cc(C(=O)N2CCCC3(C=Cc4ccccc4O3)CC2)cc(=O)[nH]1 (centres undefined) here?
A: The cytotoxicity at 10 µM was 8.06%.

Q: Which cytotoxicity at 10 µM does the source give for COCCCOC1CN(C(=O)c2[nH]nc3c2CCCC3)C1 here?
A: The cytotoxicity at 10 µM was 8.11%.

Q: With CC(C)c1noc(CN2CCCC2c2noc(C(C)C)n2)n1 (centres undefined) as the compound, how does the cytotoxicity at 10 µM read?
A: Its cytotoxicity at 10 µM is -5.89%.

Q: Which cytotoxicity at 10 µM does the source give for CCCc1cc(C(=O)NCCn2nc3ccccn3c2=O)[nH]n1 here?
A: Its cytotoxicity at 10 µM is -3.56%.

Q: Which cytotoxicity at 10 µM does the source give for O=C(NC[C@H]1Cn2c(-c3ccccc3)cnc2CO1)C1CC1 here?
A: Its cytotoxicity at 10 µM is -3.01%.

Q: Which cytotoxicity at 10 µM does the source give for c1cc(CN2Cc3nccn3CC(Cn3cncn3)C2)ccn1 (centres undefined) here?
A: The cytotoxicity at 10 µM was -134%.

Q: With O=C(Cc1cccc(F)c1)N1CCCCC1c1ccn2ccnc2n1 (centres undefined) as the compound, how does the cytotoxicity at 10 µM read?
A: The cytotoxicity at 10 µM was -0.619%.

Q: For O=C(c1cnccn1)N1CCCC2(CCCN2Cc2cccnc2)C1 (centres undefined), which cytotoxicity at 10 µM is on record?
A: The cytotoxicity at 10 µM was -1.01%.

Q: With CCS(=O)(=O)CCSc1ccc(Cl)cc1 as the compound, how does the cytotoxicity at 10 µM read?
A: Its cytotoxicity at 10 µM is -1.13%.

Q: For Cn1ccc(C(=O)N2CCC3(CCC(=O)N(C4CCCC4)C3)CC2)n1, which cytotoxicity at 10 µM is on record?
A: The cytotoxicity at 10 µM was -6.19%.

Q: Which cytotoxicity at 10 µM does the source give for Cc1cc(C(=O)N2CCN(Cn3cc(Cl)cn3)CC2)c(C)o1 here?
A: The cytotoxicity at 10 µM was 10.9%.

Q: Which cytotoxicity at 10 µM does the source give for O=C(C1CC1)N1C[C@@H](F)[C@@H](OCc2nc3ccccc3[nH]2)C1 here?
A: Its cytotoxicity at 10 µM is -0.0342%.

Q: For Cc1ncccc1C(=O)Nc1cccc(Cn2ccccc2=O)c1, which cytotoxicity at 10 µM is on record?
A: The cytotoxicity at 10 µM was 3.06%.

Q: Which cytotoxicity at 10 µM does the source give for CC(=O)N1CCN(CC(C)(O)c2cccc(C(F)(F)F)c2)CC1 (centres undefined) here?
A: The cytotoxicity at 10 µM was -14.6%.

Q: With CN1CCCC(NC(=O)c2ccc(C(=O)c3cc[nH]c3)cc2)C1 (centres undefined) as the compound, how does the cytotoxicity at 10 µM read?
A: The cytotoxicity at 10 µM was 11.9%.

Q: Which cytotoxicity at 10 µM does the source give for CC(C)OCCCNC(=O)CN(c1ccc(F)c(F)c1)S(C)(=O)=O here?
A: Its cytotoxicity at 10 µM is 9.96%.
